# Columns and labels:
# [1] = Total plasma concentration in SCID mouse xenografted with PTEN-null human PC3 cells at 200 mg/kg, po measured after 30 mins; type: ADME, organism-based, PC-3; parameters: dose 200 mg/kg, route oral
# Method in brief: (§1)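 Total plasma concentration was measured in SCID mice carrying PC3 xenografts after a single oral dose given as a suspension (50, 100 or 200 mg/kg). Samples were taken at 0.5 to 8 h.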
# [2] = Total plasma concentration in SCID mouse xenografted with PTEN-null human PC3 cells at 200 mg/kg, po measured after 4 hrs; type: ADME, organism-based, PC-3; parameters: dose 200 mg/kg, route oral; method in brief: as §1
# [3] = Total plasma concentration in SCID mouse xenografted with PTEN-null human PC3 cells at 200 mg/kg, po measured after 8 hrs; type: ADME, organism-based, PC-3; parameters: dose 200 mg/kg, route oral; method in brief: as §1
# [4] = Ratio of total plasma concentration in PTEN-null human PC3 cells xenografted in SCID mouse at 200 mg/kg, po single dose at 0.5 hrs to IC50 for PI3Kbeta in human […] cells; parameters: species or system PC-3
# Method in brief: (§2)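 SCID mice bearing PTEN-null PC3 prostate tumour xenografts got a single oral dose given as a suspension. Total plasma concentration was measured at the sampled time points (0.5, 4 or 8 h). The value is the […] cover over the PI3Kβ cellular IC50, which comes from inhibition of Ser473 Akt phosphorylation in PTEN-null MDA-MB-468 breast adenocarcinoma cells.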
# [5] = Ratio of total plasma concentration in PTEN-null human PC3 cells xenografted in SCID mouse at 200 mg/kg, po single dose at 4 hrs to IC50 for PI3Kbeta in human […] cells; parameters: species or system PC-3; method in brief: as §2
# [6] = Ratio of total plasma concentration in PTEN-null human PC3 cells xenografted in SCID mouse at 200 mg/kg, po single dose at 8 hrs to IC50 for PI3Kbeta in human […] cells; parameters: species or system PC-3; method in brief: as §2
# [7] = target: T1, Phosphatidylinositol 4,5-bisphosphate 3-kinase catalytic subunit beta isoform (Homo sapiens, UniProt P42338); assay: Inhibition of PI3Kbeta in human MAD-MB-468 cells assessed as inhibition of Ser473 Akt phosphorylation by cellular potency assay
# [8] = Apparent permeability from apical (pH 6.5) to […] of human Caco2 cells; type: ADME, cell-based; conditions: Caco-2, pH 6.5
# [9] = Buffer/octanol partition coefficient, log D of the compound at pH 7.4 by shake flask method; type: physicochemical
# Method in brief: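 LogD at pH 7.4 was measured by shake-flask with a buffer/octanol volume ratio of 100:1.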
# [10] = Intrinsic clearance in human hepatocytes measured per 10^6 cells; type: ADME, cell-based, Hepatocyte; conditions: read-out: CLH
# Method in brief: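 Intrinsic clearance was measured in human hepatocytes and is expressed in µL/min/10^6 cells.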
# [11] = Solubility of the compound in phosphate buffer at pH 7.4; type: physicochemical
# Method in brief: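 Solubility was measured from solid material in phosphate buffer at pH 7.4.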
# [12] = target: T2, Phosphatidylinositol 4,5-bisphosphate 3-kinase catalytic subunit alpha isoform (Homo sapiens, UniProt P42336); assay: Inhibition of human recombinant PI3Kalpha assessed as depletion of ATP substrate by Ultra Glo luciferase assay
# Method in brief: (§3)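 Enzyme IC50s are reported as the geometric mean of 3 or more values.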
# [13] = target: T1, Phosphatidylinositol 4,5-bisphosphate 3-kinase catalytic subunit beta isoform; assay: Inhibition of human recombinant PI3Kbeta assessed as depletion of ATP substrate by Ultra Glo luciferase assay; method in brief: as §3
# [14] = target: Phosphatidylinositol 4,5-bisphosphate 3-kinase catalytic subunit gamma isoform (Homo sapiens, UniProt P48736); assay: Inhibition of human recombinant PI3Kgamma assessed as depletion of ATP substrate by Ultra Glo luciferase assay; method in brief: as §3
# [15] = target: T3, Phosphatidylinositol 4,5-bisphosphate 3-kinase catalytic subunit delta isoform (Homo sapiens, UniProt O00329); assay: Inhibition of human recombinant PI3Kdelta assessed as depletion of ATP substrate by Ultra Glo luciferase assay; method in brief: as §3
# T3 sequence (O00329 whole entry): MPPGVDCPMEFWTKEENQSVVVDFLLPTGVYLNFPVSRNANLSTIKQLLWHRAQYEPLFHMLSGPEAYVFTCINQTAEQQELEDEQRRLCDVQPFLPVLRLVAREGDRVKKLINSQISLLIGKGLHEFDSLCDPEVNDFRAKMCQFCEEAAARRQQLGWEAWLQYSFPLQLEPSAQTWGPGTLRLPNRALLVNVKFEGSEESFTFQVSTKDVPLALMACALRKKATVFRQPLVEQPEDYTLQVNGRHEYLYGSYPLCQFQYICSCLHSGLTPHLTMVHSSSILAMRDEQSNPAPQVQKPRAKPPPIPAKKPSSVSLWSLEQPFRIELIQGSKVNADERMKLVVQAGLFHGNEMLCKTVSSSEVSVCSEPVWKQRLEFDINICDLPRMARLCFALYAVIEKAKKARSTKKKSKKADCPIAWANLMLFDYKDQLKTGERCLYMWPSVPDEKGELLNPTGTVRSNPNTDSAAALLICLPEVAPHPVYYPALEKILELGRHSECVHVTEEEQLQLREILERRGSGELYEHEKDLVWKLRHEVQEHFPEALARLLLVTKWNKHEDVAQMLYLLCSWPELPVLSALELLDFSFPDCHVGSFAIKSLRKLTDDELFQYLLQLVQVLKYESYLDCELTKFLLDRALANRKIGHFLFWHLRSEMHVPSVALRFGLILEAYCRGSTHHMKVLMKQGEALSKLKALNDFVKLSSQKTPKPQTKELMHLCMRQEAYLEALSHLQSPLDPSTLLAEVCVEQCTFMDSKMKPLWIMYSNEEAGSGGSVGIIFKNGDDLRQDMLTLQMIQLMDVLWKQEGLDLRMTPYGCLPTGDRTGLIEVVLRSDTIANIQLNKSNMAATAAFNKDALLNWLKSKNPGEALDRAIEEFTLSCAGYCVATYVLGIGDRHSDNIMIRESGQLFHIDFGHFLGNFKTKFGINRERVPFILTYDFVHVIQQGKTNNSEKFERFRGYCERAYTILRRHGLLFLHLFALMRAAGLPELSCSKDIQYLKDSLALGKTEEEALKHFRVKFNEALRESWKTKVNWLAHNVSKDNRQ
# [16] = target: T2, Phosphatidylinositol 4,5-bisphosphate 3-kinase catalytic subunit alpha isoform; assay: Inhibition of PI3Kalpha in human BT474 cells assessed as inhibition of […] Akt phosphorylation after 2 hrs by fluorescence assay; type: cell-based, BT-474
# Method in brief: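 BT474 cells were seeded in DMEM with 10% FCS and 1% glutamine and left to adhere overnight, then treated with compound in DMSO for 2 h at 37 °C and 5% CO2. Cells were lysed with a phosphatase/protease-inhibitor buffer. Lysate was captured on anti-total-Akt plates, probed with anti-phospho-Akt Thr308 and an HRP secondary, and read by fluorescence (ex 325/em 420 nm). Values are the geometric mean of ≥2 determinations.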
# [17] = Fraction unbound in mouse plasma; type: ADME, cell-free
# Method in brief: (§4)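 Protein binding was measured in nude mouse plasma and in human plasma and is expressed as fraction unbound (%).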
# [18] = Fraction unbound in human plasma; type: ADME, cell-free; method in brief: as §4
# [19] = Clearance in mouse plasma at 5 umol/kg, iv and 30 umol/kg, po; type: ADME, organism-based
# Method in brief: (§5)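 […] mice were dosed at 5 µmol/kg i.v. and 30 µmol/kg p.o. Clearance is given in mL/min/kg and oral bioavailability in %.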
# [20] = Bioavailability in mouse plasma at 5 umol/kg, iv and 30 umol/kg, po; type: ADME, organism-based; method in brief: as §5
# Mus musculus [21] = assay: Inhibition of Akt phosphorylation in SCID mouse xenografted with PTEN-null human PC3 cells at 200 mg/kg, po measured after 30 mins; type: functional; conditions: PC-3, 0.5 h
# Method in brief: (§6)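 SCID mice carrying PTEN-null PC3 prostate xenografts received a single oral dose as a suspension (50, 100 or 200 mg/kg).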
# Mus musculus [22] = assay: Inhibition of Akt phosphorylation in SCID mouse xenografted with PTEN-null human PC3 cells at 200 mg/kg, po measured after 4 hrs; type: functional; conditions: PC-3, 4 h; method in brief: as §6
# Mus musculus [23] = assay: Inhibition of Akt phosphorylation in SCID mouse xenografted with PTEN-null human PC3 cells at 200 mg/kg, po measured after 8 hrs; type: functional; conditions: PC-3, 8 h; method in brief: as §6
# [24] = Ratio of total plasma concentration in PTEN-null human PC3 cells xenografted in SCID mouse at 100 mg/kg, po single dose at 0.5 hrs to IC50 for PI3Kbeta in human […] cells; parameters: species or system PC-3; method in brief: as §2
# [25] = Ratio of total plasma concentration in PTEN-null human PC3 cells xenografted in SCID mouse at 100 mg/kg, po single dose at 4 hrs to IC50 for PI3Kbeta in human MAD-MB-468 cells; parameters: species or system PC-3
# [26] = Half life in mouse plasma at 5 umol/kg, iv and 30 umol/kg, po; type: ADME, organism-based
# Mus musculus [27] = assay: Inhibition of Akt phosphorylation in SCID mouse xenografted with PTEN-null human PC3 cells at 100 mg/kg, po measured after 30 mins; type: functional; conditions: PC-3, 0.5 h; method in brief: as §6
# Mus musculus [28] = assay: Inhibition of Akt phosphorylation in SCID mouse xenografted with PTEN-null human PC3 cells at 100 mg/kg, po measured after 4 hrs; type: functional; conditions: PC-3, 4 h; method in brief: as §6
# [29] = Total plasma concentration in SCID mouse xenografted with PTEN-null human PC3 cells at 100 mg/kg, po measured after 30 mins; type: ADME, organism-based, PC-3; parameters: dose 100 mg/kg, route oral; method in brief: as §1
# [30] = Total plasma concentration in SCID mouse xenografted with PTEN-null human PC3 cells at 100 mg/kg, po measured after 4 hrs; type: ADME, organism-based, PC-3; parameters: dose 100 mg/kg, route oral; method in brief: as §1
# Homo sapiens = species: Homo sapiens; assay: Ratio of IC50 for PI3Kalpha human BT474 cells to IC50 PI3Kbeta in human […] cells
# [31] = Total plasma concentration in SCID mouse xenografted with PTEN-null human PC3 cells at 100 mg/kg, po measured after 8 hrs; type: ADME, organism-based, PC-3; parameters: dose 100 mg/kg, route oral; method in brief: as §1
# Mus musculus [32] = assay: Inhibition of Akt phosphorylation in SCID mouse xenografted with PTEN-null human PC3 cells at 100 mg/kg, po measured after 1 hr; type: functional; conditions: PC-3, 1 h; method in brief: as §6
# Mus musculus [33] = assay: Inhibition of Akt phosphorylation in SCID mouse xenografted with PTEN-null human PC3 cells at 100 mg/kg, po measured after 8 hrs; type: functional; conditions: PC-3, 8 h; method in brief: as §6
# [34] = Ratio of total plasma concentration in PTEN-null human PC3 cells xenografted in SCID mouse at 100 mg/kg, po single dose at 1 hrs to IC50 for PI3Kbeta in human MAD-MB-468 cells; parameters: species or system PC-3
# [35] = Ratio of total plasma concentration in PTEN-null human PC3 cells xenografted in SCID mouse at 100 mg/kg, po single dose at 8 hrs to IC50 for PI3Kbeta in human MAD-MB-468 cells; parameters: species or system PC-3
# [36] = Total plasma concentration in SCID mouse xenografted with PTEN-null human PC3 cells at 100 mg/kg, po measured after 1 hr; type: ADME, organism-based, PC-3; parameters: dose 100 mg/kg, route oral; method in brief: as §1
# T1 sequence (P42338 whole entry, canonical isoform): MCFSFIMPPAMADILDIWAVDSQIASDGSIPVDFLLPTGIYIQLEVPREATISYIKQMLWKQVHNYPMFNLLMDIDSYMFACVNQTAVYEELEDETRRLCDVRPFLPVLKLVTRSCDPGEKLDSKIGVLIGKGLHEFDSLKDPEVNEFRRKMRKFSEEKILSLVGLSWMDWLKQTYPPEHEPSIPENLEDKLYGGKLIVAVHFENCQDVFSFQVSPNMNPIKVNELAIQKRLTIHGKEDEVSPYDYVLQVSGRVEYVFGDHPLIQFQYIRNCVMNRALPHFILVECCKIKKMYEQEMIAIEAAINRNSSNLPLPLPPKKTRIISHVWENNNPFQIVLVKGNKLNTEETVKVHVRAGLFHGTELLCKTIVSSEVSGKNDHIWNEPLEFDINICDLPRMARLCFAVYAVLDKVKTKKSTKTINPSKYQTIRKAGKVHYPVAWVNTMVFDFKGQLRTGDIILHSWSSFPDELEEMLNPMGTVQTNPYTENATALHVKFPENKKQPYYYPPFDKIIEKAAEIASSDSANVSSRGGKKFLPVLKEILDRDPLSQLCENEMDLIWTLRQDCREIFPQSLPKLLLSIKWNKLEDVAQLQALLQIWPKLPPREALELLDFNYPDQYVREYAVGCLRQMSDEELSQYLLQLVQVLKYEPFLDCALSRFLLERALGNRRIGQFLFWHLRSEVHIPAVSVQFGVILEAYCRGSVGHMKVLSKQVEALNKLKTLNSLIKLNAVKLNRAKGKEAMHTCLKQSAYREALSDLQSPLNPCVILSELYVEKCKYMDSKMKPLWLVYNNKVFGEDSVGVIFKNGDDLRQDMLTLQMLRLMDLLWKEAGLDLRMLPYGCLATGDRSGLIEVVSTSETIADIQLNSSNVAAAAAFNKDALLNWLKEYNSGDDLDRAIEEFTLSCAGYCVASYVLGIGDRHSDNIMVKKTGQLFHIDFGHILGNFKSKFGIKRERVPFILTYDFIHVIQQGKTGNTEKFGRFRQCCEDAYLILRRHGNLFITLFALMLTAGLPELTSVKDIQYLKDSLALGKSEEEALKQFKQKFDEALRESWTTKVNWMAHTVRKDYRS
# Phosphatidylinositol 4,5-bisphosphate 3-kinase catalytic subunit gamma isoform, sequence (P48736 whole entry, canonical isoform): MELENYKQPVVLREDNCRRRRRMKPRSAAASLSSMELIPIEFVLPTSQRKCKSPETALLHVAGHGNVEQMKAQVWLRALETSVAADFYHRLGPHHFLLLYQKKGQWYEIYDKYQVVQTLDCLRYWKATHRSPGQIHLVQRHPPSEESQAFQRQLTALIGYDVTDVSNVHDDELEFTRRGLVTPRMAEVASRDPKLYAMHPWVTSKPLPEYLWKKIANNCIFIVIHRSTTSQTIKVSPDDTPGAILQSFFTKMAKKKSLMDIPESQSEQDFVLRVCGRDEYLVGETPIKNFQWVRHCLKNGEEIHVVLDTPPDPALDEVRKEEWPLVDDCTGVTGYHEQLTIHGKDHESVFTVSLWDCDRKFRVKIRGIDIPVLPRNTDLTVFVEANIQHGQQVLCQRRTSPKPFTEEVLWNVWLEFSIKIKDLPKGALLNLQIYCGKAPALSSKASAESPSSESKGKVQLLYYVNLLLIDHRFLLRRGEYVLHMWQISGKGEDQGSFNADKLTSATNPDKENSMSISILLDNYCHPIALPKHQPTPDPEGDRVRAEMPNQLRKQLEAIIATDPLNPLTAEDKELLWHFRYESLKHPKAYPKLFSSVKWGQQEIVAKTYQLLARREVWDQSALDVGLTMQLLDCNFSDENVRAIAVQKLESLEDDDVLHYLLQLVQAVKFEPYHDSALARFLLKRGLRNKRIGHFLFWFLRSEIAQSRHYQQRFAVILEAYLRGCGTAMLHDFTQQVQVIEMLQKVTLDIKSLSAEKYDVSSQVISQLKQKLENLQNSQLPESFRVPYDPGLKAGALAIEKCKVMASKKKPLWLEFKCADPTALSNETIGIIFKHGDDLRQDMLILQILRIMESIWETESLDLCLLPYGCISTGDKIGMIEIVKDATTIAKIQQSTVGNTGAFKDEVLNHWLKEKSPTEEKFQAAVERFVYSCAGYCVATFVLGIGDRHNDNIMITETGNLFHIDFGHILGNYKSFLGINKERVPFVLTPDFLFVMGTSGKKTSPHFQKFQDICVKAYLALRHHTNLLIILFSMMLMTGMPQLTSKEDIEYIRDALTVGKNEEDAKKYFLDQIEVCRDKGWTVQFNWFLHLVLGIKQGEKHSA
# T2 sequence (P42336 whole entry, canonical isoform): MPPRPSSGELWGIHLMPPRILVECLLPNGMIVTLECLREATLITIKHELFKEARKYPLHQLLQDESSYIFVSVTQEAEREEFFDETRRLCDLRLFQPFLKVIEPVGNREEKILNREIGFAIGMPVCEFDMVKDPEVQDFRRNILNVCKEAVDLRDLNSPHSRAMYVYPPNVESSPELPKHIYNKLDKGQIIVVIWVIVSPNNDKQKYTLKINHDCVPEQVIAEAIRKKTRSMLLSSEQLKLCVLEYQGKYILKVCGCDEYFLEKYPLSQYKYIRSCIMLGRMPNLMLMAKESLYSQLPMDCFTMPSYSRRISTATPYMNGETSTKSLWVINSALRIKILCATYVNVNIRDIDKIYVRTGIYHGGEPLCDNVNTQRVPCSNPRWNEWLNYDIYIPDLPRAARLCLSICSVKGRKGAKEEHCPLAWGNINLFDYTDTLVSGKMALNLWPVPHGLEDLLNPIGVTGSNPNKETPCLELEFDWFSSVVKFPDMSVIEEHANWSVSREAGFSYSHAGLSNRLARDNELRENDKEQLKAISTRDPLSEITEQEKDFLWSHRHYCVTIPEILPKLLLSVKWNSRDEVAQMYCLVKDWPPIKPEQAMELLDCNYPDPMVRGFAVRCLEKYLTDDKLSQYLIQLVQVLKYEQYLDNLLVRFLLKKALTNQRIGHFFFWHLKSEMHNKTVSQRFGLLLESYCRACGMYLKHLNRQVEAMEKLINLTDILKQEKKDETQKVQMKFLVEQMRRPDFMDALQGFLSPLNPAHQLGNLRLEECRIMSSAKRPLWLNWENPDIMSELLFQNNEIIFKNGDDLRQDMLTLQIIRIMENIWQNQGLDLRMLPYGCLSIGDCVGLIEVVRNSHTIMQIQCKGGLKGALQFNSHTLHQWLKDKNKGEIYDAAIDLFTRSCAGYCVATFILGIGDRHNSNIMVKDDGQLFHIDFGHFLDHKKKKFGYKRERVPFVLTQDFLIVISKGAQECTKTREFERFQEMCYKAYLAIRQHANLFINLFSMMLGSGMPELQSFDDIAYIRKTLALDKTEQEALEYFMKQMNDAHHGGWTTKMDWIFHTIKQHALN
IC50 [7],Papp A→B [8],logD [9],hepatocyte CLint [10],solubility [11],IC50 [12],IC50 [13],IC50 [14],IC50 [15],IC50 [16],fraction unbound [17],fraction unbound [18],clearance [19],bioavailability [20],concentration at 4 h [30],SMILES,Ratio [25],inhibition in vivo at 100 mg/kg (Mus musculus [28]),also measured
34 nM,44 ×10⁻⁶ cm/s,2.7,9 µL/min/1e6 cells,20 µM,340 nM,7 nM,3000 nM,45 nM,4700 nM,0.087,0.14,74 mL/min/kg,35%,–,"CC(Nc1ccc(F)c(F)c1)c1cc(C(=O)N(C)C)cn2c(=O)cc(N3CCOCC3)nc12 (single isomer, unassigned; (-))",–,–,concentration at 0.5 h [1]: 3.9 µM; concentration at 4 h [2]: 2.3 µM; concentration at 8 h [3]: 0.3 µM; Ratio [4]: 10; Ratio [5]: 5.9; Ratio [6]: 2.5; inhibition in vivo at 200 mg/kg (Mus musculus [21]): 81%; inhibition in vivo at 200 mg/kg (Mus musculus [22]): 81%; inhibition in vivo at 200 mg/kg (Mus musculus [23]): 71%
62 nM,34 ×10⁻⁶ cm/s,2.3,3 µL/min/1e6 cells,130 µM,1300 nM,37 nM,13500 nM,230 nM,11600 nM,0.12,0.21,45 mL/min/kg,70%,8.1 µM,"CC(Nc1ccc(F)cc1)c1cc(C(=O)N(C)C)cn2c(=O)cc(N3CCOCC3)nc12 (single isomer, unassigned; (-))",16,60%,Ratio [24]: 140; half-life [26]: 1.1 h; inhibition in vivo at 100 mg/kg (Mus musculus [27]): 85%; concentration at 0.5 h [29]: 71 µM; Ratio IC50 (Homo sapiens): 190
3 nM,50 ×10⁻⁶ cm/s,3,11 µL/min/1e6 cells,15 µM,75 nM,5 nM,510 nM,32 nM,1200 nM,0.047,0.12,82 mL/min/kg,31%,6.8 µM,C[C@@H](Nc1cc(F)cc(F)c1)c1cc(C(=O)N(C)C)cn2c(=O)cc(N3CCOCC3)nc12,106,80%,concentration at 8 h [31]: 2.6 µM; inhibition in vivo at 100 mg/kg (Mus musculus [32]): 92%; inhibition in vivo at 100 mg/kg (Mus musculus [33]): 56%; Ratio [34]: 204; Ratio [35]: 41; concentration at 1 h [36]: 13 µM
